ChEMBL document CHEMBL1145101, “Macrocyclization in the design of Grb2 SH2 domain-binding ligands exhibiting high potency in whole-cell systems” (J Med Chem, 2003)

Legend:
MDA-MB-453 = assay: (§1) Growth inhibition against MDA-453 breast cancer cells; type: functional, cell-based; conditions: Homo sapiens
Outline: (§2)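 MDA-453 cells seeded at 500 per well and kept in IMEM with 10% fetal bovine serum at 37 °C under 5% CO₂. Inhibitor dilutions were added, with fresh drug solution each day for 5 days. Growth was read by MTT (0.5 mg/mL, 4 h), then medium removed and dissolved cells read at 570 nm. Results are expressed as percent of no-drug control.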

[1] = biological target: Growth factor receptor-bound protein 2 (Homo sapiens, UniProt P62993); assay: Inhibition against Growth factor receptor bound protein 2 binding using ELISA technique
Outline: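 Competition ELISA: biotinylated SHC-derived Grb2 SH2-binding phosphopeptide bound at 20 ng/mL to plates overnight, then blocked with 5% BSA in TBS. Recombinant Grb2 SH2-GST fusion was preincubated with serial inhibitor dilutions, then added. After washing with 0.1% BSA/TBS, bound protein was detected with anti-GST and alkaline phosphatase-conjugated secondary, using p-nitrophenyl phosphate colorimetry. Each compound had at least three determinations, with a positive control.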

[2] = as §1; type: functional, cell-based; conditions: Homo sapiens, Cancer cell lines; outline: as §2

| IC50 (MDA-MB-453) [nM] | IC50 [1] [nM] | Compound | IC50 [2] [nM] |
| --- | --- | --- | --- |
| > 50000 | > 10000 | NC(=O)C[C@@H]1NC(=O)C2(CCCCC2)NC(=O)C[C@@H](c2ccc(CP(=O)(O)O)cc2)C/C=C/C[C@@H](Cc2cccc3ccccc23)CNC1=O |  |
|  |  | NC(=O)C[C@H](NC(=O)C1(NC(=O)[C@H](Cc2ccc(CP(=O)(O)O)cc2)NC(=O)C(=O)O)CCCCC1)C(=O)NCCCC1=c2ccccc2=CCC1 | 5000 |
| 800 | 2 | NC(=O)C[C@@H]1NC(=O)C2(CCCCC2)NC(=O)[C@@H](CC(=O)O)[C@@H](c2ccc(CP(=O)(O)O)cc2)/C=C/C[C@@H](CC2=c3ccccc3=CCC2)CNC1=O |  |
| 8000 | 8 | CC1(C)NC(=O)[C@@H](CC(=O)O)[C@@H](c2ccc(CP(=O)(O)O)cc2)/C=C/C[C@@H](CC2=c3ccccc3=CCC2)CNC(=O)[C@H](CC(N)=O)NC1=O |  |
|  | 20 | NC(=O)C[C@@H]1NC(=O)C2(CCCCC2)NC(=O)C[C@@H](c2ccc(CP(=O)(O)O)cc2)/C=C/C[C@@H](CC2=c3ccccc3=CCC2)CNC1=O |  |
